Laboratory results taken from ChEMBL document CHEMBL5247575 (J Med Chem, 2018).

System: Escherichia coli
Test: Synergistic antibacterial activity against Escherichia coli DH10B transfected with pBC SK (-) KPC-3 assessed as meropenem MIC at 4 ug/ml by broth microdilution method
Format: functional
Conditions: dose 4 µg/ml

SMILES	MIC [µg/mL]
O=C(NNC(=O)[C@@H]1CC[C@@H]2CN1C(=O)N2OS(=O)(=O)O)[C@@H]1CCNC1	≤ 0.12

System: Acinetobacter baumannii
Test: Synergistic antibacterial activity against Acinetobacter baumannii PR381 producing OXA-24/40 assessed as meropenem MIC at 4 ug/ml by broth microdilution method
Format: functional
Conditions: dose 4 µg/ml

SMILES	MIC [µg/mL]
O=C(NNC(=O)[C@@H]1CC[C@@H]2CN1C(=O)N2OS(=O)(=O)O)[C@@H]1CCNC1	> 16

Target: not listed separately
Test: Inhibition of bacteria ADC-7 assessed as apparent inhibition constant using nitrocefin as substrate
Conditions: not given

SMILES	Ki [µM]
O=C(NNC(=O)[C@@H]1CC[C@@H]2CN1C(=O)N2OS(=O)(=O)O)[C@@H]1CCNC1	3.7

System: Klebsiella pneumoniae
Test: Synergistic antibacterial activity against Klebsiella pneumoniae 901/1860 producing KPC-3 assessed as meropenem MIC at 8 ug/ml by broth microdilution method
Format: functional
Conditions: dose 8 µg/ml

SMILES	MIC [µg/mL]
O=C(NNC(=O)[C@@H]1CC[C@@H]2CN1C(=O)N2OS(=O)(=O)O)[C@@H]1CCNC1	≤ 0.12

System: Escherichia coli
Test: Synergistic antibacterial activity against Escherichia coli DH10B transfected with pBR322-catI-KPC-2 assessed as cefepime MIC at 4 ug/ml by broth microdilution method
Format: functional
Conditions: dose 4 µg/ml
Outline: (§1)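 Broth microdilution per CLSI guidelines, using custom frozen panels. […] Each partner drug was also tested alone. MICs were run in triplicate and the modal value is reported.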

SMILES	MIC [µg/mL]
O=C(NNC(=O)[C@@H]1CC[C@@H]2CN1C(=O)N2OS(=O)(=O)O)[C@@H]1CCNC1	≤ 0.12

System: Acinetobacter baumannii
Test: Synergistic antibacterial activity against ADC deleted Acinetobacter baumannii assessed as cefepime MIC at 8 ug/ml by broth microdilution method
Format: functional
Conditions: dose 8 µg/ml

SMILES	MIC [µg/mL]
O=C(NNC(=O)[C@@H]1CC[C@@H]2CN1C(=O)N2OS(=O)(=O)O)[C@@H]1CCNC1	0.5

System: Klebsiella pneumoniae
Test: Synergistic antibacterial activity against Klebsiella pneumoniae 1315/2198 producing KPC-3 assessed as meropenem MIC at 4 ug/ml by broth microdilution method
Format: functional
Conditions: dose 4 µg/ml
Outline: as §1

SMILES	MIC [µg/mL]
O=C(NNC(=O)[C@@H]1CC[C@@H]2CN1C(=O)N2OS(=O)(=O)O)[C@@H]1CCNC1	≤ 0.12

System: Bacteria
Test: Inhibition of bacteria ADC-7 assessed as second order rate constant K2/K using nitrocefin as substrate
Conditions: not given

SMILES	K
O=C(NNC(=O)[C@@H]1CC[C@@H]2CN1C(=O)N2OS(=O)(=O)O)[C@@H]1CCNC1	3.2 10^4/M/s

System: Klebsiella pneumoniae
Test: Synergistic antibacterial activity against Klebsiella pneumoniae CAV 1636 producing OXA-181 assessed as meropenem MIC at 8 ug/ml by broth microdilution method
Format: functional
Conditions: dose 8 µg/ml

SMILES	MIC [µg/mL]
O=C(NNC(=O)[C@@H]1CC[C@@H]2CN1C(=O)N2OS(=O)(=O)O)[C@@H]1CCNC1	≤ 0.12

System: Acinetobacter baumannii
Test: Synergistic antibacterial activity against Acinetobacter baumannii PR363 producing OXA-23 assessed as cefepime MIC at 4 ug/ml by broth microdilution method
Format: functional
Conditions: dose 4 µg/ml

SMILES	MIC [µg/mL]
O=C(NNC(=O)[C@@H]1CC[C@@H]2CN1C(=O)N2OS(=O)(=O)O)[C@@H]1CCNC1	8

System: Klebsiella pneumoniae
Test: Synergistic antibacterial activity against Klebsiella pneumoniae 660/1568 producing KPC-3 assessed as meropenem MIC at 4 ug/ml by broth microdilution method
Format: functional
Conditions: dose 4 µg/ml
Outline: as §1

SMILES	MIC [µg/mL]
O=C(NNC(=O)[C@@H]1CC[C@@H]2CN1C(=O)N2OS(=O)(=O)O)[C@@H]1CCNC1	≤ 0.12

System: Klebsiella pneumoniae
Test: Synergistic antibacterial activity against Klebsiella pneumoniae CAV 1543 producing OXA-48 assessed as cefepime MIC at 8 ug/ml by broth microdilution method
Format: functional
Conditions: dose 8 µg/ml

SMILES	MIC [µg/mL]
O=C(NNC(=O)[C@@H]1CC[C@@H]2CN1C(=O)N2OS(=O)(=O)O)[C@@H]1CCNC1	≤ 0.12

System: Acinetobacter baumannii
Test: Synergistic antibacterial activity against Acinetobacter baumannii PR420 producing OXA-23/24/40 assessed as cefepime MIC at 8 ug/ml by broth microdilution method
Format: functional
Conditions: dose 8 µg/ml

SMILES	MIC [µg/mL]
O=C(NNC(=O)[C@@H]1CC[C@@H]2CN1C(=O)N2OS(=O)(=O)O)[C@@H]1CCNC1	> 16

System: Acinetobacter baumannii
Test: Synergistic antibacterial activity against ADC deleted Acinetobacter baumannii assessed as meropenem MIC at 4 ug/ml by broth microdilution method
Format: functional
Conditions: dose 4 µg/ml

SMILES	MIC [µg/mL]
O=C(NNC(=O)[C@@H]1CC[C@@H]2CN1C(=O)N2OS(=O)(=O)O)[C@@H]1CCNC1	> 16

System: Klebsiella pneumoniae
Test: Synergistic antibacterial activity against Klebsiella pneumoniae 977/1916 producing KPC-3 assessed as cefepime MIC at 4 ug/ml by broth microdilution method
Format: functional
Conditions: dose 4 µg/ml

SMILES	MIC [µg/mL]
O=C(NNC(=O)[C@@H]1CC[C@@H]2CN1C(=O)N2OS(=O)(=O)O)[C@@H]1CCNC1	≤ 0.12

System: Acinetobacter baumannii
Test: Synergistic antibacterial activity against Acinetobacter baumannii PR440 producing OXA-23/24/40 assessed as meropenem MIC at 8 ug/ml by broth microdilution method
Format: functional
Conditions: dose 8 µg/ml

SMILES	MIC [µg/mL]
O=C(NNC(=O)[C@@H]1CC[C@@H]2CN1C(=O)N2OS(=O)(=O)O)[C@@H]1CCNC1	> 16

System: Acinetobacter baumannii
Test: Synergistic antibacterial activity against ADC deleted Acinetobacter baumannii transfected with pWH1266 OXA-23 assessed as meropenem MIC at 8 ug/ml by broth microdilution method
Format: functional
Conditions: dose 8 µg/ml
Outline: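 Broth microdilution per CLSI guidelines in frozen panels. Test compound held at fixed 8 mg/L while the partner β-lactam concentration was increased. Run in triplicate; modal MIC reported.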

SMILES	MIC [µg/mL]
O=C(NNC(=O)[C@@H]1CC[C@@H]2CN1C(=O)N2OS(=O)(=O)O)[C@@H]1CCNC1	> 16

System: Klebsiella pneumoniae
Test: Synergistic antibacterial activity against Klebsiella pneumoniae 761/1723 producing KPC-3 assessed as cefepime MIC at 4 ug/ml by broth microdilution method
Format: functional
Conditions: dose 4 µg/ml
Outline: as §1

SMILES	MIC [µg/mL]
O=C(NNC(=O)[C@@H]1CC[C@@H]2CN1C(=O)N2OS(=O)(=O)O)[C@@H]1CCNC1	≤ 0.12

System: Klebsiella pneumoniae
Test: Synergistic antibacterial activity against Klebsiella pneumoniae CAV 1543 producing OXA-48 assessed as meropenem MIC at 8 ug/ml by broth microdilution method
Format: functional
Conditions: dose 8 µg/ml

SMILES	MIC [µg/mL]
O=C(NNC(=O)[C@@H]1CC[C@@H]2CN1C(=O)N2OS(=O)(=O)O)[C@@H]1CCNC1	≤ 0.12

System: Klebsiella pneumoniae
Test: Synergistic antibacterial activity against Klebsiella pneumoniae 977/1916 producing KPC-3 assessed as meropenem MIC at 4 ug/ml by broth microdilution method
Format: functional
Conditions: dose 4 µg/ml

SMILES	MIC [µg/mL]
O=C(NNC(=O)[C@@H]1CC[C@@H]2CN1C(=O)N2OS(=O)(=O)O)[C@@H]1CCNC1	≤ 0.12

System: Klebsiella pneumoniae
Test: Synergistic antibacterial activity against Klebsiella pneumoniae 776/1742 producing KPC-2 assessed as cefepime MIC at 8 ug/ml by broth microdilution method
Format: functional
Conditions: dose 8 µg/ml

SMILES	MIC [µg/mL]
O=C(NNC(=O)[C@@H]1CC[C@@H]2CN1C(=O)N2OS(=O)(=O)O)[C@@H]1CCNC1	≤ 0.12

System: Escherichia coli
Test: Synergistic antibacterial activity against Escherichia coli DH10B assessed as cefepime MIC at 8 ug/ml by broth microdilution method
Format: functional
Conditions: dose 8 µg/ml

SMILES	MIC [µg/mL]
O=C(NNC(=O)[C@@H]1CC[C@@H]2CN1C(=O)N2OS(=O)(=O)O)[C@@H]1CCNC1	≤ 0.12

System: Klebsiella pneumoniae
Test: Synergistic antibacterial activity against Klebsiella pneumoniae 1354/2241 producing KPC-3 assessed as meropenem MIC at 8 ug/ml by broth microdilution method
Format: functional
Conditions: dose 8 µg/ml
Outline: as §1

SMILES	MIC [µg/mL]
O=C(NNC(=O)[C@@H]1CC[C@@H]2CN1C(=O)N2OS(=O)(=O)O)[C@@H]1CCNC1	≤ 0.12

System: Escherichia coli
Test: Synergistic antibacterial activity against Escherichia coli DH10B transfected with pBC SK (-) KPC-2 assessed as cefepime MIC at 4 ug/ml by broth microdilution method
Format: functional
Conditions: dose 4 µg/ml

SMILES	MIC [µg/mL]
O=C(NNC(=O)[C@@H]1CC[C@@H]2CN1C(=O)N2OS(=O)(=O)O)[C@@H]1CCNC1	≤ 0.12

System: Escherichia coli
Test: Synergistic antibacterial activity against Escherichia coli DH10B transfected with pBC SK (-) OXA-48 assessed as cefepime MIC at 4 ug/ml by broth microdilution method
Format: functional
Conditions: dose 4 µg/ml
Outline: as §1

SMILES	MIC [µg/mL]
O=C(NNC(=O)[C@@H]1CC[C@@H]2CN1C(=O)N2OS(=O)(=O)O)[C@@H]1CCNC1	≤ 0.12

System: Acinetobacter baumannii
Test: Synergistic antibacterial activity against Acinetobacter baumannii PR448 producing OXA-23 assessed as meropenem MIC at 8 ug/ml by broth microdilution method
Format: functional
Conditions: dose 8 µg/ml

SMILES	MIC [µg/mL]
O=C(NNC(=O)[C@@H]1CC[C@@H]2CN1C(=O)N2OS(=O)(=O)O)[C@@H]1CCNC1	> 16

System: Acinetobacter baumannii
Test: Synergistic antibacterial activity against Acinetobacter baumannii PR323 producing OXA-24/40 assessed as cefepime MIC at 8 ug/ml by broth microdilution method
Format: functional
Conditions: dose 8 µg/ml

SMILES	MIC [µg/mL]
O=C(NNC(=O)[C@@H]1CC[C@@H]2CN1C(=O)N2OS(=O)(=O)O)[C@@H]1CCNC1	8

System: Acinetobacter baumannii
Test: Synergistic antibacterial activity against ADC deleted Acinetobacter baumannii transfected with pWH1266 OXA-23 assessed as cefepime MIC at 8 ug/ml by broth microdilution method
Format: functional
Conditions: dose 8 µg/ml

SMILES	MIC [µg/mL]
O=C(NNC(=O)[C@@H]1CC[C@@H]2CN1C(=O)N2OS(=O)(=O)O)[C@@H]1CCNC1	16

System: Klebsiella pneumoniae
Test: Synergistic antibacterial activity against Klebsiella pneumoniae 935/1884 producing KPC-3 assessed as meropenem MIC at 8 ug/ml by broth microdilution method
Format: functional
Conditions: dose 8 µg/ml

SMILES	MIC [µg/mL]
O=C(NNC(=O)[C@@H]1CC[C@@H]2CN1C(=O)N2OS(=O)(=O)O)[C@@H]1CCNC1	≤ 0.12

System: Escherichia coli
Test: Synergistic antibacterial activity against Escherichia coli DH10B transfected with pBC SK (-) OXA-48 assessed as meropenem MIC at 4 ug/ml by broth microdilution method
Format: functional
Conditions: dose 4 µg/ml
Outline: as §1

SMILES	MIC [µg/mL]
O=C(NNC(=O)[C@@H]1CC[C@@H]2CN1C(=O)N2OS(=O)(=O)O)[C@@H]1CCNC1	≤ 0.12

System: Acinetobacter baumannii
Test: Synergistic antibacterial activity against Acinetobacter baumannii PR323 producing OXA-24/40 assessed as meropenem MIC at 4 ug/ml by broth microdilution method
Format: functional
Conditions: dose 4 µg/ml

SMILES	MIC [µg/mL]
O=C(NNC(=O)[C@@H]1CC[C@@H]2CN1C(=O)N2OS(=O)(=O)O)[C@@H]1CCNC1	> 16

System: Acinetobacter baumannii
Test: Synergistic antibacterial activity against Acinetobacter baumannii PR359 producing OXA-23 assessed as cefepime MIC at 8 ug/ml by broth microdilution method
Format: functional
Conditions: dose 8 µg/ml

SMILES	MIC [µg/mL]
O=C(NNC(=O)[C@@H]1CC[C@@H]2CN1C(=O)N2OS(=O)(=O)O)[C@@H]1CCNC1	16

System: Klebsiella pneumoniae
Test: Synergistic antibacterial activity against Klebsiella pneumoniae 1084/1957 producing KPC-3 assessed as cefepime MIC at 4 ug/ml by broth microdilution method
Format: functional
Conditions: dose 4 µg/ml
Outline: as §1

SMILES	MIC [µg/mL]
O=C(NNC(=O)[C@@H]1CC[C@@H]2CN1C(=O)N2OS(=O)(=O)O)[C@@H]1CCNC1	≤ 0.12

System: Klebsiella pneumoniae
Test: Synergistic antibacterial activity against Klebsiella pneumoniae 977/1916 producing KPC-3 assessed as meropenem MIC at 8 ug/ml by broth microdilution method
Format: functional
Conditions: dose 8 µg/ml

SMILES	MIC [µg/mL]
O=C(NNC(=O)[C@@H]1CC[C@@H]2CN1C(=O)N2OS(=O)(=O)O)[C@@H]1CCNC1	≤ 0.12
